Data reported in ChEMBL document CHEMBL1938297, “Synthesis, radiofluorination and pharmacological evaluation of a fluoromethyl spirocyclic PET tracer for central σ1 receptors and comparison with fluoroalkyl homologs” (Bioorg Med Chem, 2012).

Experiments:
Mus musculus [1] = test: Biodistribution in CD1 mouse large intestine at 300 kBq, iv after 60 mins by gamma counting; format: ADME, organism-based; details: in vivo, 1 h
In short: (§1)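 Female CD-1 mice received the 18F tracer iv at 300 kBq in 0.9% NaCl containing 5% ethanol; 3–6 animals per time point (5, 30, 60, 120 min p.i.). Animals anaesthetized, blood and urine collected, killed by cervical luxation, organs dissected and weighed, counted in calibrated gamma counter. %ID/g = tissue counts / initial dose counts / tissue weight; mean with SD.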

Lung = test: Biodistribution in CD1 mouse lung at 300 kBq, iv after 30 mins by gamma counting; format: ADME, organism-based; details: in vivo, 0.5 h; in short: as §1
Mus musculus [2] = test: Biodistribution in CD1 mouse thymus at 300 kBq, iv after 5 mins by gamma counting; format: ADME, organism-based; details: in vivo; in short: as §1
Brain [3] = test: Biodistribution in CD1 mouse brain at 300 kBq, iv after 120 mins by gamma counting; format: ADME, organism-based; details: in vivo, 2 h
In short: (§2)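 Female CD-1 mice received [18F]1 (300 kBq) i.v.; 3–6 animals per time point anesthetized at 5, 30, 60 or 120 min p.i., blood and urine collected, animals euthanized by cervical dislocation, organs dissected and weighed. Radioactivity counted in a calibrated gamma counter; % ID/g = tissue counts / initial dose counts / tissue weight; means with SD.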

Spleen = test: Biodistribution in CD1 mouse spleen at 300 kBq, iv after 30 mins by gamma counting; format: ADME, organism-based; details: in vivo, 0.5 h; in short: as §1
[4] = Ratio of biodistribution in anterior olfactory bulb to facial nucleus in brain saggital section of CD1 mouse at 24 MBq, iv after 45 mins; format: ADME, organism-based; details: in vivo, 0.75 h
In short: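 Female CD-1 mouse given 24 MBq radiotracer i.v. and killed at 45 min. The brain hemispheres were frozen in isopentane (−35 °C), cut into 12 µm sagittal cryosections and exposed to 18F-sensitive phosphor screens. Regional uptake was expressed as a target-to-nontarget ratio, with the anterior olfactory bulb as the nontarget reference.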

Liver [5] = test: Biodistribution in CD1 mouse liver at 300 kBq, iv after 5 mins by gamma counting; format: ADME, organism-based; details: in vivo; in short: as §1
Cerebellum = test: Biodistribution in CD1 mouse cerebellum in brain saggital section at 24 MBq, iv at 45 mins by autoradiography; format: ADME, organism-based; details: in vivo, 0.75 h
In short: (§3)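 Female CD-1 mouse given [18F]1 (24 MBq) i.v. and sacrificed at 45 min. Brain hemispheres frozen in isopentane (−35 °C), cut into 12 µm sagittal cryosections, thaw-mounted, air-dried and exposed to 18F-sensitive storage phosphor screens. Anterior olfactory bulb served as nontarget region for target-to-nontarget ratios.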

Mus musculus [6] = test: Biodistribution in CD1 mouse eye at 300 kBq, iv after 30 mins by gamma counting; format: ADME, organism-based; details: in vivo, 0.5 h; in short: as §2
Mus musculus [7] = test: Biodistribution in CD1 mouse small intestine at 300 kBq, iv after 5 mins by gamma counting; format: ADME, organism-based; details: in vivo; in short: as §1
Kidney = test: Biodistribution in CD1 mouse kidney at 300 kBq, iv after 120 mins by gamma counting; format: ADME, organism-based; details: in vivo, 2 h; in short: as §1
Muscle tissue = test: Biodistribution in CD1 mouse muscle at 300 kBq, iv after 60 mins by gamma counting; format: ADME, organism-based; details: in vivo, 1 h; in short: as §1
[8] = n-Octanol-phosphate-saline solution partition coefficient, log D of the compound at pH 7.2 by shake-flask method; format: physicochemical
In short: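 Shake-flask distribution of the radioligand between n-octanol and aqueous buffer at pH 7.2, either phosphate buffer or phosphate-saline; n = 3.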

Brain [9] = test: Drug metabolism in CD1 mouse brain homogenates assessed as radiometabolites at 191 MBq, iv after 30 mins by radio-HPLC/TLC analysis; format: ADME, organism-based; details: in vivo, 0.5 h
In short: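 Female CD-1 mice were injected with the radiotracer via the tail vein and killed at 30 or 60 min p.i. Whole brains (n = 2 per time) were homogenised in 50 mM TRIS–HCl pH 7.4 at 4 °C and extracted twice with ice-cold acetonitrile. Concentrated extracts were analysed by radio-HPLC and radio-TLC to give % parent versus radiometabolites.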

Stomach [10] = test: Biodistribution in CD1 mouse stomach at 300 kBq, iv after 120 mins by gamma counting; format: ADME, organism-based; details: in vivo, 2 h; in short: as §1
Brain [11] = test: Biodistribution in CD1 mouse brain at 300 kBq, iv after 30 mins by gamma counting; format: ADME, organism-based; details: in vivo, 0.5 h; in short: as §2
Mus musculus [12] = test: Biodistribution in CD1 mouse small intestine at 300 kBq, iv after 60 mins by gamma counting; format: ADME, organism-based; details: in vivo, 1 h; in short: as §1
Mus musculus [13] = test: Biodistribution in CD1 mouse lateral periaqueductal gray in brain saggital section at 24 MBq, iv at 45 mins by autoradiography; format: ADME, organism-based; details: in vivo, 0.75 h
In short: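 Ex vivo autoradiography: female CD-1 mouse given 18F tracer iv (24 MBq), killed 45 min p.i.; brain hemispheres frozen in isopentane (−35 °C), 12 µm sagittal cryostat sections thaw-mounted, air-dried and exposed to 18F-sensitive phosphor screens. Regional uptake compared with anterior olfactory bulb as nontarget region (target-to-nontarget ratio).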

Mus musculus [14] = test: Biodistribution in CD1 mouse large intestine at 300 kBq, iv after 30 mins by gamma counting; format: ADME, organism-based; details: in vivo, 0.5 h; in short: as §1
Mus musculus [15] = test: Biodistribution in CD1 mouse gonads at 300 kBq, iv after 60 mins by gamma counting; format: ADME, organism-based, Gonad; details: in vivo, 1 h; in short: as §2
[16] = Chemical stability of the compound in 0.01 M Tris-HCl at pH 7.4 assessed as compound remaining after 2 hrs by radio-HPLC/TLC analysis; format: physicochemical; details: read-out: Stability
In short: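 Radiotracer incubated 120 min at 40 °C in 0.9% NaCl (pH 7.2), phosphate-saline (0.1 M sodium phosphate, 0.15 M NaCl, pH 7.2) or 0.01 M TRIS–HCl (pH 7.4 at 21 °C). Aliquots were taken at set times and analysed by radio-TLC on silica and by gradient radio-HPLC on RP-18 (MeCN/20 mM ammonium acetate, 254 nm), giving % unchanged tracer; n = 2.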

Stomach [17] = test: Biodistribution in CD1 mouse stomach at 300 kBq, iv after 60 mins by gamma counting; format: ADME, organism-based; details: in vivo, 1 h; in short: as §1
Femur = test: Biodistribution in CD1 mouse femur at 300 kBq, iv after 5 mins by gamma counting; format: ADME, organism-based; details: in vivo; in short: as §2
Mus musculus [18] = test: Biodistribution in CD1 mouse thymus at 300 kBq, iv after 120 mins by gamma counting; format: ADME, organism-based; details: in vivo, 2 h; in short: as §1
Liver [19] = test: Biodistribution in CD1 mouse liver at 300 kBq, iv after 60 mins by gamma counting; format: ADME, organism-based; details: in vivo, 1 h; in short: as §1
Mus musculus [20] = test: Biodistribution in CD1 mouse anterior olfactory bulb in brain saggital section at 24 MBq, iv at 45 mins by autoradiography; format: ADME, organism-based; details: in vivo, 0.75 h; in short: as §3
Mus musculus [21] = test: Biodistribution in CD1 mouse adrenals at 300 kBq, iv after 5 mins by gamma counting; format: ADME, organism-based, Adrenal gland; details: in vivo; in short: as §2
[22] = Biodistribution in CD1 mouse intestinal content at 300 kBq, iv after 120 mins by gamma counting; format: ADME, organism-based, Intestine; details: in vivo, 2 h; in short: as §1
Liver [23] = test: Biodistribution in CD1 mouse liver at 300 kBq, iv after 120 mins by gamma counting; format: ADME, organism-based; details: in vivo, 2 h; in short: as §1
Pancreas = test: Biodistribution in CD1 mouse pancreas at 300 kBq, iv after 60 mins by gamma counting; format: ADME, organism-based; details: in vivo, 1 h; in short: as §1
Mus musculus [24] = test: Biodistribution in CD1 mouse gonads at 300 kBq, iv after 120 mins by gamma counting; format: ADME, organism-based, Gonad; details: in vivo, 2 h; in short: as §2
[25] = Biodistribution in CD1 mouse intestinal content at 300 kBq, iv after 60 mins by gamma counting; format: ADME, organism-based, Intestine; details: in vivo, 1 h; in short: as §1
[26] = Biodistribution in CD1 mouse intestinal content at 300 kBq, iv after 30 mins by gamma counting; format: ADME, organism-based, Intestine; details: in vivo, 0.5 h; in short: as §1
Brain [27] = test: Biodistribution in CD1 mouse brain at 300 kBq, iv after 60 mins by gamma counting; format: ADME, organism-based; details: in vivo, 1 h; in short: as §2

With `[18F]CC1OC2(CCN(Cc3ccccc3)CC2)c2ccccc21` (centres undefined) the Drug uptake (Mus musculus [1]) was 0.92 % ID/g, the Drug uptake (Lung) was 8.3 % ID/g and the Drug uptake (Mus musculus [2]) was 3.61 % ID/g. For the same compound, the Drug uptake (Brain [3]) was 2.7 % ID/g, the Drug uptake (Spleen) was 8.85 % ID/g and the Ratio [4] was 1.34. For the same compound, the Drug uptake (Liver [5]) was 5.31 % ID/g, the Drug uptake (Cerebellum) was “Active” and the Drug uptake (Mus musculus [6]) was 2 % ID/g. The Drug uptake (Mus musculus [7]) was 19.78 % ID/g, the Drug uptake (Kidney) was 5.6 % ID/g and the Drug uptake (Muscle tissue) was 0.97 % ID/g. The logD [8] was 2.39, the Drug metabolism (Brain [9]) was “Active” and the Drug uptake (Stomach [10]) was 1.9 % ID/g. For the same compound, the Drug uptake (Brain [11]) was 4.56 % ID/g, the Drug uptake (Mus musculus [12]) was 23.46 % ID/g and the Drug uptake (Mus musculus [13]) was “Active”. For the same compound, the Drug uptake (Mus musculus [14]) was 1.28 % ID/g, the Drug uptake (Mus musculus [15]) was 3.28 % ID/g and the remaining at 2 h [16] was 100%. It also gave a Drug uptake (Stomach [17]) of 1.77 % ID/g, a Drug uptake (Femur) of 2.32 % ID/g and a Drug uptake (Mus musculus [18]) of 2.52 % ID/g. For the same compound, the Drug uptake (Liver [19]) was 3.98 % ID/g, the Drug uptake (Mus musculus [20]) was “Active” and the Drug uptake (Mus musculus [21]) was 13.29 % ID/g. It also gave a Drug uptake [22] of 1.96 % ID/g, a Drug uptake (Liver [23]) of 3.95 % ID/g and a Drug uptake (Pancreas) of 9.27 % ID/g. The Drug uptake (Mus musculus [24]) was 3.55 % ID/g, the Drug uptake [25] was 0.32 % ID/g and the Drug uptake [26] was 0.4 % ID/g. The Drug uptake (Brain [27]) was 2.99 % ID/g.
